Assay results as given in ChEMBL document CHEMBL1821590, “Novel dihydropyrimidines and its pyrazole derivatives: synthesis and pharmacological screening” (Eur J Med Chem, 2011).
In brackets after ≈: the same amount, converted by molar mass.

How the values were obtained:
Assay type in all cases: functional
[1] = Antioxidant activity assessed as potassium ferricyanide ion reducing power after 20 mins
Outline: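 Oyaizu method. Samples or ascorbic acid in DMF (12.5–100 µg/mL) mixed with 0.2 M phosphate buffer pH 6.6 and 1% potassium ferricyanide, 20 min at 50 °C. 10% TCA added, centrifuged. Supernatant mixed with water and 0.1% FeCl3, read at 700 nm. % = [(Vt/Vc) − 1] × 100. IC50 derived.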

Escherichia coli [2] = assay: Antimicrobial activity against Escherichia coli at 25 ug/ml by agar plate diffusion technique; conditions: read-out: IZ
Outline: (§1)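 Agar plate diffusion against E. coli, P. aeruginosa, S. aureus and B. subtilis, with compounds at 25, 50 and 100 µg/mL. Streptomycin as standard.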

Bacillus subtilis [3] = assay: Antimicrobial activity against Bacillus subtilis at 100 ug/ml by agar plate diffusion technique; conditions: read-out: IZ; outline: as §1
Candida albicans [4] = assay: Antimicrobial activity against Candida albicans at 25 ug/ml by paper disc method; conditions: read-out: IZ
Outline: (§2)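 Paper disc method against A. niger and C. albicans, with compounds at 25, 50 and 100 µg/mL. Amphotericin-B as standard.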

Candida albicans [5] = assay: Antimicrobial activity against Candida albicans at 100 ug/ml by paper disc method; conditions: read-out: IZ; outline: as §2
Staphylococcus aureus [6] = assay: Antimicrobial activity against Staphylococcus aureus at 100 ug/ml by agar plate diffusion technique; conditions: read-out: IZ; outline: as §1
Aspergillus niger [7] = assay: Antimicrobial activity against Aspergillus niger at 50 ug/ml by paper disc method; conditions: read-out: IZ; outline: as §2
Metaphire posthuma [8] = assay: Anthelmintic activity against Pheretima posthuma assessed as time taken for parasite death at 0.2% w/v
Outline: (§3)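 Earthworms (Pheretima posthuma, spelled Perituma posthuma in text) exposed to test compounds at 0.1, 0.2 and 0.5% w/v. Albendazole served as standard, with an untreated control. Paralysis was recorded as the time until worms became motionless, then time to death was recorded, in minutes. Each value is the mean of three determinations with S.D.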

Pseudomonas aeruginosa [9] = assay: Antimicrobial activity against Pseudomonas aeruginosa at 25 ug/ml by agar plate diffusion technique; conditions: read-out: IZ; outline: as §1
Metaphire posthuma [10] = assay: Anthelmintic activity against Pheretima posthuma assessed as time taken for parasite death at 0.5% w/v; outline: as §3
Metaphire posthuma [11] = assay: Anthelmintic activity against Pheretima posthuma assessed as time taken for parasite death at 0.1% w/v; outline: as §3
Metaphire posthuma [12] = assay: Anthelmintic activity against Pheretima posthuma assessed as time taken for complete parasite paralysis at 0.1% w/v
Outline: (§4)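 Earthworms (Pheretima posthuma) exposed to test solutions at 0.1, 0.2 and 0.5% w/v; time in minutes to complete paralysis (worms motionless) recorded. Albendazole as standard. Mean of three determinations ± S.D.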

Pseudomonas aeruginosa [13] = assay: Antimicrobial activity against Pseudomonas aeruginosa at 100 ug/ml by agar plate diffusion technique; conditions: read-out: IZ; outline: as §1
Bacillus subtilis [14] = assay: Antimicrobial activity against Bacillus subtilis at 50 ug/ml by agar plate diffusion technique; conditions: read-out: IZ; outline: as §1
Aspergillus niger [15] = assay: Antimicrobial activity against Aspergillus niger at 100 ug/ml by paper disc method; conditions: read-out: IZ; outline: as §2
Aspergillus niger [16] = assay: Antimicrobial activity against Aspergillus niger at 25 ug/ml by paper disc method; conditions: read-out: IZ; outline: as §2
[17] = Antioxidant activity assessed as nitric oxide radical scavenging activity after 150 mins
Outline: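 10 mM sodium nitroprusside (4 mL), PBS pH 7.4 (1 mL) and sample or ascorbic acid in DMSO (1 mL, 12.5–100 µg/mL), incubated 150 min at 25 °C. Nitrite detected with sulphanilic acid (5 min) then naphthylethylenediamine (30 min, diffused light). Read at […]. Triplicate. % inhibition = [1 − (Vt/Vc)] × 100. IC50 derived from it.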

Candida albicans [18] = assay: Antimicrobial activity against Candida albicans at 50 ug/ml by paper disc method; conditions: read-out: IZ; outline: as §2
Staphylococcus aureus [19] = assay: Antimicrobial activity against Staphylococcus aureus at 25 ug/ml by agar plate diffusion technique; conditions: read-out: IZ; outline: as §1
Metaphire posthuma [20] = assay: Anthelmintic activity against Pheretima posthuma assessed as time taken for complete parasite paralysis at 0.2% w/v; outline: as §4
Pseudomonas aeruginosa [21] = assay: Antimicrobial activity against Pseudomonas aeruginosa at 50 ug/ml by agar plate diffusion technique; conditions: read-out: IZ; outline: as §1
Escherichia coli [22] = assay: Antimicrobial activity against Escherichia coli at 100 ug/ml by agar plate diffusion technique; conditions: read-out: IZ; outline: as §1
Escherichia coli [23] = assay: Antimicrobial activity against Escherichia coli at 50 ug/ml by agar plate diffusion technique; conditions: read-out: IZ; outline: as §1
[24] = Antioxidant activity assessed as inhibition of lipid peroxidation using egg lecithin liposomes incubated for 1 hr
Outline: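 Egg lecithin (3 mg/mL, phosphate buffer pH 7.4) sonicated 10 min to form liposomes. Sample or ascorbic acid (12.5–100 µg/mL) added. Peroxidation induced with FeCl3 and L-ascorbic acid, 1 h at 37 °C. Stopped with HCl/TCA/TBA/BHA, boiled 15 min, centrifuged, supernatant read at 532 nm. Triplicate. % inhibition vs control. IC50 derived.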

Metaphire posthuma [25] = assay: Anthelmintic activity against Pheretima posthuma assessed as time taken for complete parasite paralysis at 0.5% w/v; outline: as §4
Bacillus subtilis [26] = assay: Antimicrobial activity against Bacillus subtilis at 25 ug/ml by agar plate diffusion technique; conditions: read-out: IZ; outline: as §1
Staphylococcus aureus [27] = assay: Antimicrobial activity against Staphylococcus aureus at 50 ug/ml by agar plate diffusion technique; conditions: read-out: IZ; outline: as §1
[28] = Antiinflammatory activity assessed as inhibition of albumin denaturation at 100 ug/ml by UV-visible spectrophotometry
Outline: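 Compounds dissolved in minimal DMF, diluted in PBS pH 7.4 (final DMF <2.5%). 1 mL test solution (100 µg/mL) plus 1 mL 1% albumin in PBS, 15 min at 27 ± 1 °C, then heated 10 min at 60 ± 1 °C. After cooling, turbidity read at 660 nm. % inhibition = [(Vt/Vc) − 1] × 100 against a no-drug control. Triplicate, averaged. Diclofenac standard.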

[29] = Antioxidant activity assessed as hydrogen peroxide scavenging activity after 10 mins
Outline: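 H2O2 (20 mM) in PBS pH 7.4. 1 mL of sample or ascorbic acid in methanol (12.5–100 µg/mL) added to 2 mL H2O2 solution. A230 read after 10 min. % inhibition = [1 − (Vt/Vc)] × 100. Triplicate, averaged. IC50 derived from % inhibition across concentrations.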

Compound	IC50 [1] [µg/mL]	zone of inhibition at 25 µg/mL (Escherichia coli [2]) [mm]	zone of inhibition at 100 µg/mL (Bacillus subtilis [3]) [mm]	zone of inhibition at 25 µg/mL (Candida albicans [4]) [mm]	zone of inhibition at 100 µg/mL (Candida albicans [5]) [mm]	zone of inhibition at 100 µg/mL (Staphylococcus aureus [6]) [mm]	zone of inhibition at 50 µg/mL (Aspergillus niger [7]) [mm]	Time (Metaphire posthuma [8]) [min]	zone of inhibition at 25 µg/mL (Pseudomonas aeruginosa [9]) [mm]	Time (Metaphire posthuma [10]) [min]	Time (Metaphire posthuma [11]) [min]	Time (Metaphire posthuma [12]) [min]	zone of inhibition at 100 µg/mL (Pseudomonas aeruginosa [13]) [mm]	zone of inhibition at 50 µg/mL (Bacillus subtilis [14]) [mm]	zone of inhibition at 100 µg/mL (Aspergillus niger [15]) [mm]	zone of inhibition at 25 µg/mL (Aspergillus niger [16]) [mm]	IC50 [17] [µg/mL]	zone of inhibition at 50 µg/mL (Candida albicans [18]) [mm]	zone of inhibition at 25 µg/mL (Staphylococcus aureus [19]) [mm]	Time (Metaphire posthuma [20]) [min]	also measured
Cn1c(NN)nc(-c2ccccc2Cl)c(C#N)c1=O	58 (≈ 210 µM)	9.26	22.7	13.4	21.4	19.3	14	66.37	8.41	60.86	67.33	50.65	15.4	15.1	19.4	11.2	62 (≈ 225 µM)	17.9	12.8	52.38	zone of inhibition at 50 µg/mL (Pseudomonas aeruginosa [21]): 12.7 mm; zone of inhibition at 100 µg/mL (Escherichia coli [22]): 13.1 mm; zone of inhibition at 50 µg/mL (Escherichia coli [23]): 10.1 mm; IC50 [24]: 57 µg/mL (≈ 207 µM); Time (Metaphire posthuma [25]): 45.38 min; zone of inhibition at 25 µg/mL (Bacillus subtilis [26]): 11.1 mm; zone of inhibition at 50 µg/mL (Staphylococcus aureus [27]): 15.9 mm; inhibition [28]: 53.5%; IC50 [29]: 46 µg/mL (≈ 167 µM)
CSc1nc(-c2ccccc2O)c(C#N)c(=O)n1C	52 (≈ 190 µM)	6.25	25.5	8.84	20	11.2	9.46	48.34	6.36	45.3	50.82	40.28	10.8	16.9	15.4	8	58 (≈ 212 µM)	12.6	8.14	39.46	zone of inhibition at 50 µg/mL (Pseudomonas aeruginosa [21]): 8.16 mm; zone of inhibition at 100 µg/mL (Escherichia coli [22]): 11.3 mm; zone of inhibition at 50 µg/mL (Escherichia coli [23]): 9.16 mm; IC50 [24]: 44 µg/mL (≈ 161 µM); Time (Metaphire posthuma [25]): 35.14 min; zone of inhibition at 25 µg/mL (Bacillus subtilis [26]): 12.8 mm; zone of inhibition at 50 µg/mL (Staphylococcus aureus [27]): 9.33 mm; inhibition [28]: 51.9%; IC50 [29]: 39 µg/mL (≈ 143 µM)
CCOC(=O)c1cnn(-c2nc(-c3cccc(O)c3O)c(C#N)c(=O)n2C)c1N	41 (≈ 103 µM)	13.1	21.8	10.4	17.7	20.3	11.7	75.78	10.3	60.74	70.56	60.22	20.3	15.1	17.2	9.48	58 (≈ 146 µM)	13.3	12.7	65.54	zone of inhibition at 50 µg/mL (Pseudomonas aeruginosa [21]): 12.8 mm; zone of inhibition at 100 µg/mL (Escherichia coli [22]): 22.9 mm; zone of inhibition at 50 µg/mL (Escherichia coli [23]): 16 mm; IC50 [24]: 49 µg/mL (≈ 124 µM); Time (Metaphire posthuma [25]): 53.34 min; zone of inhibition at 25 µg/mL (Bacillus subtilis [26]): 14.4 mm; zone of inhibition at 50 µg/mL (Staphylococcus aureus [27]): 16.1 mm; inhibition [28]: 57.6%; IC50 [29]: 53 µg/mL (≈ 134 µM)
COc1ccc(-c2nc(SC)n(C)c(=O)c2C#N)cc1	58 (≈ 202 µM)	5.08	19.1	9.33	19.8	14.8	12	72.67	6.19	62.21	78.22	54.56	9.17	13.1	18	11.6	73 (≈ 254 µM)	11.2	8.76	46.56	zone of inhibition at 50 µg/mL (Pseudomonas aeruginosa [21]): 8.84 mm; zone of inhibition at 100 µg/mL (Escherichia coli [22]): 8.79 mm; zone of inhibition at 50 µg/mL (Escherichia coli [23]): 7.19 mm; IC50 [24]: 53 µg/mL (≈ 184 µM); Time (Metaphire posthuma [25]): 42.65 min; zone of inhibition at 25 µg/mL (Bacillus subtilis [26]): 11.7 mm; zone of inhibition at 50 µg/mL (Staphylococcus aureus [27]): 12.8 mm; inhibition [28]: 21.3%; IC50 [29]: 48 µg/mL (≈ 167 µM)
Cn1c(NN)nc(-c2ccccc2F)c(C#N)c1=O	50 (≈ 193 µM)	9.85	21.6	11.8	19.2	22.2	14	65.43	9	61.02	68.45	54.93	15.4	15.7	19.6	11.1	60 (≈ 231 µM)	17	13.6	51.34	zone of inhibition at 50 µg/mL (Pseudomonas aeruginosa [21]): 13.8 mm; zone of inhibition at 100 µg/mL (Escherichia coli [22]): 15.3 mm; zone of inhibition at 50 µg/mL (Escherichia coli [23]): 13.5 mm; IC50 [24]: 43 µg/mL (≈ 166 µM); Time (Metaphire posthuma [25]): 48.77 min; zone of inhibition at 25 µg/mL (Bacillus subtilis [26]): 13.1 mm; zone of inhibition at 50 µg/mL (Staphylococcus aureus [27]): 17.3 mm; inhibition [28]: 42.1%; IC50 [29]: 49 µg/mL (≈ 189 µM)
CCOC(=O)c1cnn(-c2nc(-c3cccc(OC)c3OC)c(C#N)c(=O)n2C)c1N	54 (≈ 127 µM)	10.3	19.2	9.41	17	18.7	12.1	62.12	9.9	52.69	87.55	75.14	17.4	15.1	18.9	10.8	69 (≈ 163 µM)	13.5	10.3	55.1	zone of inhibition at 50 µg/mL (Pseudomonas aeruginosa [21]): 12.3 mm; zone of inhibition at 100 µg/mL (Escherichia coli [22]): 16.2 mm; zone of inhibition at 50 µg/mL (Escherichia coli [23]): 12.4 mm; IC50 [24]: 57 µg/mL (≈ 134 µM); Time (Metaphire posthuma [25]): 43.9 min; zone of inhibition at 25 µg/mL (Bacillus subtilis [26]): 11.6 mm; zone of inhibition at 50 µg/mL (Staphylococcus aureus [27]): 14.1 mm; inhibition [28]: 33.9%; IC50 [29]: 67 µg/mL (≈ 158 µM)
